Data on one compound can be found in ChEMBL document CHEMBL2169822, “Discovery and optimization of 1,3,4-trisubstituted-pyrazolone derivatives as novel, potent, and nonsteroidal farnesoid X receptor (FXR) selective antagonists” (J Med Chem, 2012).

Calls of active or inactive are those of the source. The rule behind the calls is not given here.

Assay [1] deals with Mus musculus. Nature of the assay: Reduction of hepatic cholesterol level in cholesterol-fed C57BL/6 mouse at 100 mg/kg, po after 10 days. Format: functional. Set-up: scale not given: the % may be the effect or the level left. The method, boiled down:
(§1)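 Male C57BL/6 mice, 8–12 weeks old, were randomized into five groups of nine. Control mice had ground chow; the other groups had chow with 2% cholesterol. Compound (50 or 100 mg/kg) or reference (100 mg/kg) was suspended in 0.5% CMC-Na and given by oral gavage; control and vehicle mice got 0.5% CMC-Na. Serum and hepatic triglyceride and total cholesterol were measured.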

Assay [2] has as its target T1, Progesterone receptor (Homo sapiens) (UniProt P06401).
T1 sequence (whole entry): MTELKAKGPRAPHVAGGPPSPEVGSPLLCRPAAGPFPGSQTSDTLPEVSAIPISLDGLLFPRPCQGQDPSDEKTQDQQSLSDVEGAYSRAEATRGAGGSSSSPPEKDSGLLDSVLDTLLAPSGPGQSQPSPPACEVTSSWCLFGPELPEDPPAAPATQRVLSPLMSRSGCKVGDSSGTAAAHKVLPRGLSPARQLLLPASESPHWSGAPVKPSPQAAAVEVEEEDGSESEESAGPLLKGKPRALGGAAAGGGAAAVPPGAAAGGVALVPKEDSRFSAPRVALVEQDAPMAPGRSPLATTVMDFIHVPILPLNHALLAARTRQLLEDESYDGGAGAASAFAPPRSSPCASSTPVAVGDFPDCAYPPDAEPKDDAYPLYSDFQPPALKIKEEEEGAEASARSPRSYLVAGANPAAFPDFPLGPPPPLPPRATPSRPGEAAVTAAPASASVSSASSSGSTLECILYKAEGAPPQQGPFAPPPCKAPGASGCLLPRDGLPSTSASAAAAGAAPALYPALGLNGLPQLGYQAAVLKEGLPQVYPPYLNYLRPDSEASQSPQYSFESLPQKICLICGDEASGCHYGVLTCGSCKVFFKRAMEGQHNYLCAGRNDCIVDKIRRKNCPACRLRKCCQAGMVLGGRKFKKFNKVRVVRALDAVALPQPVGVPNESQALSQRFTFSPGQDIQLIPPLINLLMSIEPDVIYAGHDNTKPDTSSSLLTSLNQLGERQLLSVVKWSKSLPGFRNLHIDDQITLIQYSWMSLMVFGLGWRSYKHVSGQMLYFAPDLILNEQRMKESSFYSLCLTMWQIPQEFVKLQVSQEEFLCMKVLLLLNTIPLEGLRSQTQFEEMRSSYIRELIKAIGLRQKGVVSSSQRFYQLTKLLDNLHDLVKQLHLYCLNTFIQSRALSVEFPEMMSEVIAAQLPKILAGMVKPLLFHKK
Nature of the assay: Agonist activity at recombinant PR-LBD expressed in HEK293T cells co-expressing GAL4 DBD at 20 uM by transactivation assay. Format: functional, cell-based. Conditions: HEK-293T. Summed up:
(§2)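 One-hybrid assay in HEK293T cells cotransfected with a Gal4 DBD–NR-LBD fusion (RXRα, LXRα, GR, PR, PPARδ or PPARγ) plus UAS-TK-Luc reporter. Compound was 20 μM, given alone or with agonist: 9cRA 0.1 μM (RXRα), TO901317 0.5 μM (LXRα), dexamethasone 50 nM (GR), progesterone 100 nM (PR), GW1516 10 μM (PPARδ), rosiglitazone 10 μM (PPARγ). Luciferase read-out; three independent experiments.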

The species named for assay [3] is Homo sapiens. Description: Ratio of Z-guggulsterone IC50 to compound IC50 for GST-tagged human recombinant FXRalphaLBD.
The test system of assay [4] is Mus musculus. Nature of the assay: Reduction of serum triglyceride level in cholesterol-fed C57BL/6 mouse at 100 mg/kg, po after 10 days. Format: functional. Set-up: scale not given: the % may be the effect or the level left. Summed up: as §1
Assay [5] addresses T2, Bile acid receptor (Homo sapiens) (UniProt Q96RI1).
T2 sequence (whole entry): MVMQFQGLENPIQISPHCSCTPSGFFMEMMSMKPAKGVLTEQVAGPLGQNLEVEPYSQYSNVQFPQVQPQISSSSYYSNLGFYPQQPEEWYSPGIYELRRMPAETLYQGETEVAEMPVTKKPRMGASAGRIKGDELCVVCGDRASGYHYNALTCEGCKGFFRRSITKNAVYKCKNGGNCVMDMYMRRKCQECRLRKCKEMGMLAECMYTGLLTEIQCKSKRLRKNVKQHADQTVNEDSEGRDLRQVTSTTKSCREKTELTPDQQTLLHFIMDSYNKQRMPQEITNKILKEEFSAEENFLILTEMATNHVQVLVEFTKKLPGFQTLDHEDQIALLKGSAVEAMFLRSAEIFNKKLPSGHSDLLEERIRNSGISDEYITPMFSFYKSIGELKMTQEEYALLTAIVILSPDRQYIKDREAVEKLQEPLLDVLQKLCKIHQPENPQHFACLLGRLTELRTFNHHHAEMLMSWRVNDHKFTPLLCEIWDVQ
Nature of the assay: Antagonist activity at human FXR in human HepG2 cells assessed as inhibition of CDCA induced SHP gene expression at 5 to 40 uM after 24 hrs by RT-PCR analysis. Format: functional, cell-based. The method, boiled down:
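HepG2 cells in 6-well plates were treated with varied concentrations of compound, with or without 100 μM CDCA, for 24 h. Total RNA was taken with TRIzol and cDNA made by reverse transcription. Cyp7A1, SHP, BSEP and SREBP1c mRNA were measured by quantitative RT-PCR and normalized to β-actin. Three independent experiments.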

Assay [6] deals with T3, Oxysterols receptor LXR-alpha (Homo sapiens) (UniProt Q13133).
T3 sequence (whole entry): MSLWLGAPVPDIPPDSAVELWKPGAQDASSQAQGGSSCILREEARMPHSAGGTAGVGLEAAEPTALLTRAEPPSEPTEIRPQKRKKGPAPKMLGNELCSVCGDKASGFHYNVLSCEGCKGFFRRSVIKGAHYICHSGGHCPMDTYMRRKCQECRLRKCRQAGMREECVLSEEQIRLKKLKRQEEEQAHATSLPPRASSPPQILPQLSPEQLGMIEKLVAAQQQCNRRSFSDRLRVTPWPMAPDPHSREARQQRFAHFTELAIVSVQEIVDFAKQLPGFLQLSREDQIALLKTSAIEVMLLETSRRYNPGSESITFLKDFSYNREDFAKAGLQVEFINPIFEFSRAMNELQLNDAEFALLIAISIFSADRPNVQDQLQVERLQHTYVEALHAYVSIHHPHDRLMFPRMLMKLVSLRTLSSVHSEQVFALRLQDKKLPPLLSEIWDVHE
Nature of the assay: Agonist activity at recombinant LXRalphaLBD expressed in HEK293T cells co-expressing GAL4 DBD at 20 uM by transactivation assay. The format is functional, cell-based. Conditions: HEK-293T. Summed up: as §2

Assay [7] in a line: Binding affinity to FXRalphaLBD assessed as fluorescence quenching after 1 hr. Summed up:
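Untagged FXRαLBD (His-tag removed with thrombin; Ni-NTA and ion exchange purified), 1 μM, was incubated with varied compound concentrations for 1 h at 4 °C. Tryptophan fluorescence was read at 25 °C: excitation 280 nm, emission 300–400 nm, 5 nm slits. KD was fitted from quenching.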

The subject of assay [8] is Mus musculus. Nature of the assay: Reduction of serum triglyceride level in cholesterol-fed C57BL/6 mouse administered orally after 10 days. The format is functional, organism-based. Summed up: as §1

In the case of `COc1cc(/C=C2\C(=O)N(c3cccc([N+](=O)[O-])c3)N=C2c2ccccc2)ccc1O`, the Activity in assay [1] was 47.5%; in assay [4] it was 60.3%; in assay [7] it was “Dose-dependent effect”; in assay [8], “Dose-dependent effect”. The result in assay [2] and in assay [6] was inactive. Moreover, the Ratio IC50 in assay [3] worked out at 10. Besides, the inhibition result in assay [5] was “Active”. The Kd in assay [7] is 23.1 µM.

What is called Kd is the concentration at which binding is half-saturated.
